According to ChEMBL document CHEMBL3393005, “Design and synthesis of novel 2-pyrazoline-1-ethanone derivatives as selective MAO inhibitors” (Bioorg Med Chem, 2015):

Legend:
[1] = organism: Homo sapiens; assay: Selectivity index, ratio of IC50 for human recombinant MAO-B to IC50 for human recombinant MAO-A
Summary of the method: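 SI = IC50(MAO-B)/IC50(MAO-A), both from the same Amplex Red/p-tyramine H2O2 fluorimetric assay. Each isoform came from microsomes of baculovirus-infected insect cells: MAO-A at 1.1 µg, MAO-B at 7.5 µg, matched to equal velocity.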

[2] = molecular target: T1, Amine oxidase [flavin-containing] A (Homo sapiens, UniProt P21397); assay: Inhibition of human recombinant MAO-A using p-tyramine as substrate assessed as production of H2O2 incubated for 15 mins prior to substrate addition measured after 20 mins by microplate fluorescence reader analysis
T1 sequence (P21397 whole entry): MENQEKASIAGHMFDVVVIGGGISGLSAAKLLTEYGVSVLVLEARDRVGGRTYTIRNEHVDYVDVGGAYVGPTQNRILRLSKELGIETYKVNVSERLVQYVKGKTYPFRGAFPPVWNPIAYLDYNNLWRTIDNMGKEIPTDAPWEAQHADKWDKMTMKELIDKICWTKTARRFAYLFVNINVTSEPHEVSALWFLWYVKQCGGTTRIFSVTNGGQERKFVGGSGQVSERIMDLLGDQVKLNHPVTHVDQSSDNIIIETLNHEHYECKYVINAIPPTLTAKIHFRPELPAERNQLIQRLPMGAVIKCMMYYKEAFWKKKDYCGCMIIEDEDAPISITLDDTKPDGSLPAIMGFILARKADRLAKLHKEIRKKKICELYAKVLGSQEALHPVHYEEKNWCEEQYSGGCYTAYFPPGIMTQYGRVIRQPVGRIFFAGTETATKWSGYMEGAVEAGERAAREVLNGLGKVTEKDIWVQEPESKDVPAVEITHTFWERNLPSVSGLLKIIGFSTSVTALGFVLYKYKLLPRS

[3] = molecular target: T2, Amine oxidase [flavin-containing] B (Homo sapiens, UniProt P27338); assay: Inhibition of human recombinant MAO-B using p-tyramine as substrate assessed as production of H2O2 incubated for 15 mins prior to substrate addition measured after 20 mins by microplate fluorescence reader analysis
T2 sequence (P27338 whole entry): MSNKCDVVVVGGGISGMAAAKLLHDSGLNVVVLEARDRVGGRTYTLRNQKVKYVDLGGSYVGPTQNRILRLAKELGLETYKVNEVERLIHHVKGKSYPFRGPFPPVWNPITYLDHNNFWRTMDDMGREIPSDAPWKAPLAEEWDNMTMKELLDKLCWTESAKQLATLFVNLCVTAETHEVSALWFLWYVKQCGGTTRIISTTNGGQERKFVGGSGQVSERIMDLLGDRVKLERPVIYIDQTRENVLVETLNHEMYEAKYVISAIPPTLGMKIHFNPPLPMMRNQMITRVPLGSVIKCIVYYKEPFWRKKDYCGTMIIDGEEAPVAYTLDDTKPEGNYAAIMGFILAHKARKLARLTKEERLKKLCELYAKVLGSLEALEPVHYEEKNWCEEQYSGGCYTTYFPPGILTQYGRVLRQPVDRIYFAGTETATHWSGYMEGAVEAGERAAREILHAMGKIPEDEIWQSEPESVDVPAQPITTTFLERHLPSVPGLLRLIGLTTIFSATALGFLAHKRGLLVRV

[4] = molecular target: T2, Amine oxidase [flavin-containing] B; assay: Inhibition of human recombinant MAO-B using p-tyramine as substrate assessed as production of H2O2 incubated for 15 mins prior to substrate addition at 60 uM measured after 20 mins by microplate fluorescence reader analysis
[5] = molecular target: T1, Amine oxidase [flavin-containing] A; assay: Inhibition of human recombinant MAO-A using p-tyramine as substrate assessed as production of H2O2 incubated for 15 mins prior to substrate addition at 60 uM […] by microplate fluorescence reader analysis; conditions: 20 min

SMILES | Ratio IC50 [1] | IC50 [2] | IC50 [3] | INH [4] | inhibition (INH) [5]
CC1=NN(C(=O)CN2CCCCC2)C(c2cc(Br)cc(Br)c2O)C1 (centres undefined) | 6.4 | 7.8 µM | 49.9 µM |  | 
O=C(CN1CCOCC1)N1N=C(c2ccc(Cl)cc2)CC1c1cc(Cl)ccc1O (centres undefined) | 1.8 | 31.2 µM | 55.1 µM |  | 
CC1=NN(C(=O)CN2CCN(CCO)CC2)C(c2cc(Br)cc(Br)c2O)C1 (centres undefined) | 3.4 | 12.3 µM | 42.3 µM |  | 
COc1ccc(C2=NN(C(=O)Cn3ccnc3)C(c3cc(Cl)ccc3O)C2)cc1 (centres undefined) |  |  |  | Not Active | Not Active
O=C(CN1CCCCC1)N1N=C(c2ccc(F)cc2)CC1c1cc(Cl)ccc1O (centres undefined) | 16.1 | 3.72 µM |  | Not Active | 
Cc1ccc(C2=NN(C(=O)CN3CCOCC3)C(c3ccccc3O)C2)cc1 (centres undefined) | 3 | 20 µM |  | Not Active | 
COc1ccc(C2=NN(C(=O)CN3CCOCC3)C(c3cc(Cl)ccc3O)C2)cc1 (centres undefined) | 3.1 | 18.3 µM | 56.5 µM |  | 
CC1=NN(C(=O)CN2CCOCC2)C(c2cc(Cl)ccc2O)C1 (centres undefined) | 3.2 | 13.1 µM | 41.8 µM |  | 
O=C(Cn1ccnc1)N1N=C(c2ccc(F)cc2)CC1c1cc(Cl)ccc1O (centres undefined) |  |  |  | Not Active | Not Active
O=C(CN1CCCCC1)N1N=C(c2ccc(Cl)cc2)CC1c1cc(Cl)ccc1O (centres undefined) | 7.3 | 6.01 µM | 44.1 µM |  | 
COc1ccc(C2=NN(C(=O)CN3CCCCC3)C(c3ccccc3O)C2)cc1 (centres undefined) | 4.7 | 12.7 µM | 59.4 µM |  | 
O=C(CBr)N1N=C(c2ccc(F)cc2)CC1c1ccccc1O (centres undefined) | 8.8 | 6 µM | 52.9 µM |  | 
Cc1ccc(C2=NN(C(=O)CN3CCOCC3)C(c3cc(Cl)ccc3O)C2)cc1 (centres undefined) | 2.2 | 27 µM |  | Not Active | 
O=C(CN1CCCCC1)N1N=C(c2ccc(Cl)cc2)CC1c1ccccc1O (centres undefined) | 5.5 | 7.25 µM | 40.1 µM |  | 
O=C(Cn1ccnc1)N1N=C(c2ccccc2)CC1c1ccccc1O (centres undefined) | 1 |  | 59.4 µM |  | Not Active
O=C(CN1CCOCC1)N1N=C(c2ccc(F)cc2)CC1c1ccccc1O (centres undefined) | 3.6 | 16.9 µM |  | Not Active | 
Cc1ccc(C2=NN(C(=O)CN3CCCCC3)C(c3cc(Cl)ccc3O)C2)cc1 (centres undefined) | 3.9 | 14.4 µM | 56.2 µM |  | 
COc1ccc(C2=NN(C(=O)CN3CCCCC3)C(c3cc(Cl)ccc3O)C2)cc1 (centres undefined) | 6.2 | 9.65 µM |  | Not Active | 
O=C(CN1CCOCC1)N1N=C(c2ccccc2)CC1c1ccccc1O (centres undefined) | 2.6 | 23.2 µM |  | Not Active | 

SMILES | Ratio IC50 [1] | IC50 [2] | IC50 [3] | INH [4] | inhibition (INH) [5]
CC1=NN(C(=O)CN2CCCCC2)C(c2cc(Cl)ccc2O)C1 (centres undefined) | 5.3 | 10.5 µM | 55.9 µM |  | 
O=C(CN1CCOCC1)N1N=C(c2ccc(Cl)cc2)CC1c1ccccc1O (centres undefined) | 1.5 | 21.2 µM | 31.5 µM |  | 
CC1=NN(C(=O)Cn2ccnc2)C(c2cc(Cl)ccc2O)C1 (centres undefined) | 2 | 30.3 µM |  | Not Active | 
Cc1ccc(C2=NN(C(=O)Cn3ccnc3)C(c3ccccc3O)C2)cc1 (centres undefined) | 0.69 |  | 41.3 µM |  | Not Active
CC1=NN(C(=O)CN2CCC(O)CC2)C(c2cc(Br)cc(Br)c2O)C1 (centres undefined) | 4.8 | 12.4 µM |  | Not Active | 
CC1=NN(C(=O)CN2CCC(=O)CC2)C(c2cc(Br)cc(Br)c2O)C1 (centres undefined) | 7 | 8.38 µM | 58.9 µM |  | 
O=C(CN1CCNCC1)N1N=C(c2ccc(F)cc2)CC1c1cc(Cl)ccc1O (centres undefined) | 24.5 | 2.4 µM | 58.9 µM |  | 
COc1ccc(C2=NN(C(=O)CN3CCOCC3)C(c3ccccc3O)C2)cc1 (centres undefined) | 2.5 | 24.5 µM |  | Not Active | 
COc1ccc(C2=NN(C(=O)Cn3ccnc3)C(c3ccccc3O)C2)cc1 (centres undefined) |  |  |  | Not Active | Not Active
O=C(Cn1ccnc1)N1N=C(c2ccc(F)cc2)CC1c1ccccc1O (centres undefined) | 2.3 | 26.3 µM |  | Not Active | 
C#CCN(C)[C@H](C)Cc1ccccc1 [SELEGILINE] |  |  |  |  | Not Active
CC1=NN(C(=O)CN2CCC(CO)CC2)C(c2cc(Br)cc(Br)c2O)C1 (centres undefined) | 1.2 | 25.7 µM | 30.1 µM |  | 
O=C(CN1CCCCC1)N1N=C(c2ccccc2)CC1c1ccccc1O (centres undefined) | 5.3 | 9.51 µM | 50.6 µM |  | 
Cc1ccc(C2=NN(C(=O)Cn3ccnc3)C(c3cc(Cl)ccc3O)C2)cc1 (centres undefined) | 0.27 |  | 16.1 µM |  | Not Active
O=C(CN1CCOCC1)N1N=C(c2ccc(F)cc2)CC1c1cc(Cl)ccc1O (centres undefined) | 1.2 | 24.3 µM | 30.2 µM |  | 
O=C(CN1CCCCC1)N1N=C(c2ccc(F)cc2)CC1c1ccccc1O (centres undefined) | 5.9 | 8.02 µM | 47.4 µM |  | 
Cc1ccc(C2=NN(C(=O)CBr)C(c3cc(Cl)ccc3O)C2)cc1 (centres undefined) | 11.5 | 5.22 µM |  | Not Active | 
CC1=NN(C(=O)CN2CCNCC2)C(c2cc(Br)cc(Br)c2O)C1 (centres undefined) | 30 | 2 µM |  | Not Active | 
Cc1ccc(C2=NN(C(=O)CN3CCCCC3)C(c3ccccc3O)C2)cc1 (centres undefined) | 4 | 11.3 µM | 45.6 µM |  | 
